In ChEMBL document CHEMBL4513216, “Probing the Open Global Health Chemical Diversity Library for Multistage-Active Starting Points for Next-Generation Antimalarials” (ACS Infect Dis, 2020):

Experiment: Toxicity liver stage against HepG2, at 10uM
Assay type: cell-based
Design: test concentration 10 uM, cell line HepG2-A16-CD81EGFP
Details: human, HepG2-A16-CD81EGFP cells; read-out: INHIBITION
How it was run: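 Uninfected HepG2-A16-CD81EGFP cells, 3 × 10^3 per well, 1536-well, plated on prespotted compound at 10 μM final, parasite-free screening media added to match infected plates; puromycin 10 μM positive, DMSO 0.5% negative; run in parallel with 48 h PbLuc assay at 37 °C, 5% CO2; viability by CellTiter-Glo luminescence, normalized to controls.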

SMILES	cytotoxicity at 10 µM
Cc1ccc(C(=O)NCCCN2CCOCC2)c(Cl)c1	-12.5%
O=C(NCCN1CCOCC1)N1CCN(c2ccccc2)CC1	8.84%
COC(=O)[C@H]1CN(C(C)=O)CCN1C(C)=O	-3.31%
O=C1NC[C@H]2CN(Cc3nccs3)CCN12	-4.9%
CC(=O)NC[C@H]1COCc2nc3cc(S(C)(=O)=O)ccc3n21	0.722%
O=C(NCc1ccccc1)[C@@H]1Cc2[nH]cnc2CN1CC1CC1	3.17%
CN1CCN(C(=O)c2cc3sccc3n2Cc2ccccc2F)CC1	1.94%
O=C1CCC(c2ccc(Cl)cc2)=NN1CN1CCCCCC1	35.7%
COC(=O)c1ccc(C(=O)NCC(O)c2cccn2C)cc1 (stereo not given)	-3.84%
c1nc2n(c1CN1CCOCC1)CCN(C1CCOC1)CC2 (stereo not given)	-136%
COCC(=O)N1CCc2nc(C(=O)Nc3cccnc3)sc2CC1	7.98%
Cc1noc(C)c1CN1CC2(CCN(C(=O)c3ccc[nH]3)C2)CC1=O (stereo not given)	6.27%
CN(Cc1cn2c(n1)CN(C(=O)c1cccnc1)CC2)Cc1ccco1	-2.19%
CCC(=O)N1CCC2(COCc3c(C)nc(N(C)C)nc32)C1 (stereo not given)	-31.5%
Fc1cnc(N2CCC3(COCc4cnc(NCC5CC5)nc43)C2)nc1 (stereo not given)	-4.43%
O=C1CCC2(CCCN(c3ncc(F)cn3)CC2)N1CC1CC1 (stereo not given)	-0.291%
O=c1[nH]cc(N2CCOCC2)c(=O)[nH]1	6.36%
COCC(=O)N1CCCC(c2csc(NC(C)=O)n2)C1 (stereo not given)	-17.2%
CN1CCNC(Cc2ccc(-c3cccs3)cc2)C1=O (stereo not given)	-29.3%
CC(=O)N1CCC(c2ccnc(Nc3ccc(C)cn3)n2)C1 (stereo not given)	-16.7%
Cc1cc(CN2CCN(C(C)C(=O)NCc3cccs3)CC2)no1 (stereo not given)	-0.335%
Cc1cccc2nc(CN3CCC(N4CCN(C)C4=O)CC3)cn12	-0.337%
O=C(Nc1ccc(-c2ccccc2)cn1)C1CCN(C(=O)C2CC2)CC1	-14.8%

SMILES	cytotoxicity at 10 µM
Cc1nc2cc(=O)[nH]n2c(C)c1CNC(=O)C(C)(C)c1ccccc1	1.1%
Cc1nc(CN2CCN(c3ccc(Cl)cn3)CC2)no1	1.3%
Cc1ccc(CN(C(=O)NCC2CCCO2)C2CC2)o1 (stereo not given)	-151%
C=C(C)CN(CC)C(=O)c1cc(F)ccc1NS(C)(=O)=O	-2.12%
O=C(CCC(=O)N1CCOCC1c1ccccc1)c1cccs1 (stereo not given)	-1.26%
Cc1ccccc1C(=O)NCCC(=O)NS(=O)(=O)c1cccnc1	-11.6%
CCc1n[nH]c(NC(=O)c2ccc(Cl)cn2)c1Br	-5.37%
O=C(NCCOc1ccc(Cl)cn1)NCCc1ccccn1	7.95%
Cc1nn(C)c(C)c1C1CCCN1CCCC#N (stereo not given)	-0.699%
COCCC(=O)N1CCC(Nc2ncc(Br)cn2)CC1	-2.46%
NC(=O)N1CCCC1COC(=O)c1ccc(F)cc1Br (stereo not given)	0.616%
O=C(NCC(O)c1ccc(F)cc1F)c1ccccc1F (stereo not given)	13.9%
Cc1nn(C)c(N2CCCN(C)CC2)c1CNC(=O)CC1CCCC1	-7.43%
CC(=O)c1ccc(NC(=O)NC(C)c2ccc3c(c2)CC(=O)N3)cc1 (stereo not given)	-8.03%
O=C(C1CC1)N1CCN(C(=O)C2CC(=O)N(c3ccccc3Br)C2)CC1 (stereo not given)	12.8%
Cc1cnc(NC(=O)N2CCC(N3CCCCC3=O)CC2)s1	-0.772%
Cc1csc(NC(=O)CN2CCc3nn(C)c(=O)cc3C2)n1	-0.995%
CN(CC(=O)Nc1cc(-c2cc(Cl)cc(Cl)c2)[nH]n1)S(C)(=O)=O	6.72%
NC(=O)CSc1ccccc1NC(=O)CC1C=CCC1 (stereo not given)	-131%
CC(C)(C)CC(=O)Nc1ccccc1SCC(N)=O	-138%
COc1ccc2cc(CN(C)C(C)c3nc(C(C)(C)C)no3)ccc2c1 (stereo not given)	1.44%
CC(C)c1nnc2n1CCN(C(=O)c1ccc(OCC3CC3)nc1)C2	-0.556%
Cc1ccccc1OCCN1CCCC1CS(N)(=O)=O (stereo not given)	18.3%

SMILES	cytotoxicity at 10 µM
COc1c(Br)cccc1CCNC(=O)c1ncoc1C	3.39%
OCCCNC1CCc2cc3c(cc21)OCCO3 (stereo not given)	-5.93%
Cc1nc(NC(=O)C2CCCN(C(=O)C3CC3)C2)sc1C (stereo not given)	3.71%
Cc1cc(C)cc(OCC(=O)N2CCCC2)c1	5.04%
CC(=O)Nc1ccc(CNc2ccn(Cc3ccccc3)n2)cc1	10.1%
O=C(Nc1cc(-n2cccc2)ccc1F)N1CCCC1	-4.22%
CC(=O)NS(=O)(=O)c1ccc2c(c1)N(C)CCC2	-0.89%
c1csc(CNc2ccccc2Cn2cncn2)c1	11.5%
O=C(Cc1ccc(Cl)cc1)N1CCC(O)(C(F)(F)F)C1 (stereo not given)	-12.3%
O=C(NCCc1nnc2n1CCCCC2)N1CCC2(CCCC2)CC1	-7.94%
O=C(c1cn(-c2ccccc2Cl)nn1)N1CCCSCC1	-4.26%
CC(C)Oc1ccc(CSc2nnc(CN3CCCC3=O)o2)cc1	-1.71%
CCNC(=O)N1CCCCC1CCNS(C)(=O)=O (stereo not given)	-7.71%
CCCN1CCN(Cc2nccn2CC)C(C)C1 (stereo not given)	8.14%
Cn1nccc1-c1ncc(-c2cc(C(=O)O)n(CC3CC3)c2)cn1	1.55%
CN1CCN(Cc2cnn(-c3ccccc3Cl)c2)[C@H]2CS(=O)(=O)C[C@H]21	6.19%
Oc1ccccc1-c1cc(-c2nc(C3CC3)n[nH]2)[nH]n1	0.45%
CCc1nnc(CNC(=O)CCC2CCCN(C)C2)s1 (stereo not given)	-148%
CCCc1cc(C(=O)N2Cc3ccccc3C2)[nH]n1	2.02%
O=C(CN1C(=O)CCNC1=O)N1CCOC(c2ccc(Cl)c(Cl)c2)C1 (stereo not given)	6.28%
Cc1nc(C2CCNCC2)cc(N2CCOc3ccccc3C2)n1	-2.3%
COc1cc(-c2nc3c([nH]2)CCCNC3=O)ccc1O	16.9%
CCn1c(CN2CCCC2)nnc1C1CCN(Cc2cc(C)no2)CC1	3.6%

SMILES	cytotoxicity at 10 µM
CCc1cc(N2CCC(F)(F)CC2)n2nc(C)c(C)c2n1	-6.42%
Cc1[nH]nc(CCC(=O)NCC2CCN(C3CCCCC3)C2)c1C (stereo not given)	-5.08%
CCc1cnc(NCC(c2ccncc2)N2CCOCC2)nc1 (stereo not given)	8.71%
O=c1cc(N2CCCCC2)cnn1CCCn1cccn1	-48.9%
COc1cccc(CN2CCC(O)(c3ccc(C)cn3)CC2)c1OC	-107%
CCCn1cc(NC(=O)c2cccc(CN3CC=CC3)c2)nn1	-147%
CNC(=O)c1cc(-n2ccnc2-c2cnc(N(C)C)nc2)ccc1OC	-6.91%
CC(=O)N[C@@H](CC(C)C)C(=O)N1CCC(n2cc(CC(C)C)nn2)CC1	-10.8%
CCc1nc(N)nc(N2CCCC3(CCN(C)CC3)CC2)c1C	-179%
CCO[C@H]1COC[C@@H]1NC(=O)c1c[nH]nc1C1CCCCC1	-3.13%
Cc1cn2cc(-c3nc4c([nH]3)CCCNC4=O)nc2s1	5.48%
CCc1cnc(NCCCN2CCC(O)CC2)nc1	3.44%
CC(C)C[C@H](NC(=O)c1cc(-c2cccn2C)n[nH]1)C(N)=O	3.7%
CC(C)N(C)CC(=O)N(C)C(c1cccc(F)c1)c1ccccn1 (stereo not given)	-6.14%
CCOCCN1CCN(CCCS(C)(=O)=O)CC1C (stereo not given)	-4.14%
CN(Cc1ccccc1C#N)C1CCN(CCc2ccccn2)CC1	-6.55%
Cc1noc(C)c1CN(C)CC(c1cccs1)N1CCOCC1 (stereo not given)	-4.98%
c1cnnc(N2CCCC2CNCc2cscn2)c1 (stereo not given)	-5.78%
COC(=O)c1cc(C(=O)N2CCOC(C)(C)C2)n(-c2ccccc2)n1	-2.81%
O=C(Cc1ccc2c(c1)OCCO2)NC1CCCCC1	-12.3%
CCc1noc(C(C)N2CCN(CC)CC2)n1 (stereo not given)	-6.01%
Cc1nn(C)c(N(C)C)c1CNCc1ccc(Cn2cncn2)cc1	-6.94%
O=C(NCCc1cccs1)NCC(O)c1cccc(F)c1 (stereo not given)	-4.07%

SMILES	cytotoxicity at 10 µM
CN(C)c1ncccc1CNS(=O)(=O)c1ccc(F)cc1F	-3%
CCc1ccsc1C(=O)N1CCN(CC(N)=O)CC1	-1.1%
Cc1nc(CN(C)C2CCN(Cc3nnc(C4CC4)o3)C2)no1 (stereo not given)	-5%
CN(Cc1ccco1)C(=O)CN1CCOC(Cn2cccn2)C1 (stereo not given)	-9.91%
FC(F)CN1CCOC(Cn2cccn2)C1 (stereo not given)	-9.94%
Cc1nn(C)c(C)c1C1CCCN1Cc1nc2ccccc2n1C (stereo not given)	-14.4%
O=C(NCCC(=O)N1CCCc2ccccc21)c1c(F)cccc1F	-14.5%
CCCc1ccc(C(=O)N2CCn3c(nnc3C(C)C)C2)cc1	9.83%
CCc1nnsc1C(=O)N1CCCN(Cc2cnn(CC)c2)CC1	-1.76%
O=S(=O)(C1CC1)N1CCn2cc(CNc3ccccn3)nc2C1	8.04%
O=C(c1c[nH]cn1)N1CCCn2c(CN3CCCCC3)nnc2C1	-3.03%
COCCN1CCO[C@H]2CN(C(=O)c3ccncc3F)C[C@H]21	-141%
CN1CCN(C(=O)CCc2ccccc2)Cc2cccnc21	-1.04%
O=C1COC2(CCN(Cc3ccncc3)CC2)CN1	-1.81%
Fc1ccc(CN2CCn3cc(Cn4cccn4)nc3C2)cc1	0.864%
c1ccc(C[C@H]2CN(C3CCOCC3)CC[C@H]2OCC2CC2)cc1	0.994%
CCCS(=O)(=O)N1Cc2nccn2CC(CN(C)C)C1 (stereo not given)	-106%
Cc1nn(C)c(N(C)C)c1CNCC(O)COc1ccccc1 (stereo not given)	-0.0582%
O=C1N(c2cccnc2)CCC12CCCN(Cc1cccnc1)C2 (stereo not given)	0.951%
Cc1nc(CN2C(=O)CC[C@@H]3[C@H]2CCN3C2CCOC2)cs1 (stereo not given in full)	-141%
O=C(O)c1cc(C=Cc2ccc3ccccc3c2)ncn1	-13.6%
CCN(CCSc1ccccc1)C(=O)c1cn(C2CCC(N)CC2)nn1 (stereo not given)	-2.93%
CN1C(=O)[C@@H]2CC[C@H]1CN(C(=O)Nc1ccccc1C(F)(F)F)C2	-2.53%
